EWS-Fli block: inhibitors of EWS/Fli oncoprotein transcriptional activity; A673 NR0B1-luciferase reporter, viability-normalised; inhibition, % at 12.6 µM; 0.67% of 350,000 active;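 active means mean inhibition of at least 50% after viability correction, with every replicate also passing that limit; inconclusive means mean reaches 50% but only one of two replicates passes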;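 further: firefly luciferase signal divided by Alamar Blue viability fluorescence both relative to DMSO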
PAX8 inh HTS: inhibitors of PAX8 transcriptional activity in RMG-I cells. RMG-I TPO-luciferase reporter, SteadyGlo, 24 h. inhibition, % at 12.6 µM. 1.2% of 360,000 active. AID 652154;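 active means mean replicate inhibition at least 60% with every replicate also reaching 60%; inconclusive means only one of the two criteria is met; inactive means mean below 60% and not all replicates reaching 60%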;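 further: luciferase light reporting Pax8 driven TPO promoter activity; plate controls were median of neutral control wells for no effect and mitoxantrone controls for full effect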
INS-1E GSIS act: primary screen for activators of insulin secretion dependent on glucose, INS-1E cells, GLuc reporter luminescence | INS-1E GLuc reporter insulin secretion, 2-3 h | activation, % at 16.6 µM | 0.61% of 370,000 active;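 active means lowest replicate activation of at least 40%, so every replicate reaches that level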;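 further: 0% = median of neutral control wells and 100% = median of IBMX positive control wells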
MLL AF4-AF9 inh: inhibitors of human MLL-AF4/AF9 interaction. 0.47% of 350,000 active. inhibition, % at 10 µM. P42568. AlphaScreen, biotin-AF4 peptide binding to FLAG-AF9;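 active means every replicate reaching a set inhibition limit, whatever the replicate mean, cut at about 25% in these data; inconclusive means mean inhibition reaches that limit but some replicates miss it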;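 further: 0% = plate neutral control median and 100% = total signal loss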
Target sequence (P42568 whole entry, looked up): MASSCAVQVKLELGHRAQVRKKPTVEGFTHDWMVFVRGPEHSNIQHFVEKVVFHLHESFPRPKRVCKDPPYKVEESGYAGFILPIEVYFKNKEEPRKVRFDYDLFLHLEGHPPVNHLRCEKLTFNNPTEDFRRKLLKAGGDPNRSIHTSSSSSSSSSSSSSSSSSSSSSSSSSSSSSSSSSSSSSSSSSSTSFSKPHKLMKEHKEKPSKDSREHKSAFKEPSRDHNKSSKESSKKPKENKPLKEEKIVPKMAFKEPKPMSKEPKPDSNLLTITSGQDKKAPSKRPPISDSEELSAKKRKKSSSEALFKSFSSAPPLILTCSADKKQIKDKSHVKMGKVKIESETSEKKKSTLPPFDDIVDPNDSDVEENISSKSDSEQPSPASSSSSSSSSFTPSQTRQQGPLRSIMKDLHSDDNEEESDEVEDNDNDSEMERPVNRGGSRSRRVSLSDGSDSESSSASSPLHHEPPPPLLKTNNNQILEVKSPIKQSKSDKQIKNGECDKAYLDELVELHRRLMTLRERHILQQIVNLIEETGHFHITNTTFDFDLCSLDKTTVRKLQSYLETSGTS
Xi reactivation: reactivates the inactive X chromosome in mouse fibroblasts | XiGFP mouse fibroblasts, % GFP-positive cells imaging, 3 d; cells co-treated with 5-aza-dC sensitizer; scaled so ellipticine positive control = 100% | activation, % at 7.58 µM | 0.055% of 360,000 active | AID 743238;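 active means mean normalized replicate activation at least 10% and every replicate at or above 10%; inconclusive means only one of the two criteria met; inactive means mean below 10% and not all replicates reach 10%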;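 further: 0% = median of on-plate neutral control wells and 100% = ellipticine 6 µM median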
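System: SV40-immortalized XiGFP fibroblast cells, line 68-5-11 / Incubation: 3-day compound exposure, then 15 min fixation at room temperature / Compound: single concentration per compound, delivered by pin transfer / Buffer or medium: DMEM plus 5-aza-dC sensitizer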
PGC1a acetyl inh: modulators of PGC1a acetylation | AID 651687 | U2OS PGC1a acetylation, AlphaScreen anti-acetyl-lysine; with virally co-expressed GCN5 acetyltransferase | inhibition, % at 15.6 µM | 0.17% of 350,000 active;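 active means every replicate shows inhibition of at least 40%; inconclusive means mean inhibition at least 40% but some replicate below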;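 further: 0% = neutral control wells and 100% = positive control wells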
DNA binder FP: small molecule DNA binding by fluorescence polarization; AC35, µM (doses to about 68 µM), inactives show at the top dose activity change, negative = DNA binding; shares compounds with EWS-Fli block; 2% of 640 active; salmon sperm DNA acridine orange fluorescence polarization;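 active means fitted curve reaches a 35% signal fall AC35 below twice the sample's top valid tested dose, actives reach about 48 µM in these data; inactive means the rest, including activity in the rising direction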;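 further: lower polarization ratio signals compound binding to DNA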
* = called active by the depositor; ? = inconclusive; · = not tested or not shown; ! = not active in a repeat; [ ] = dose if it differs, or a comment. A selection: hits, their analogues and other compounds. The true share with any hit is near 2.1%.

SMILES | EWS-Fli block | PAX8 inh HTS | INS-1E GSIS act | MLL AF4-AF9 inh | Xi reactivation | PGC1a acetyl inh | DNA binder FP
COc1ccc2c3c(n(C)c2c1)[C@H](CO)N(C(C)=O)CC31CCN(S(=O)(=O)c2ccccc2)CC1 | -7 | · | 23 | 0 | 0 | -4 | ·
COc1cc(/C=C2\CC/C(=C\c3cc(OC)c(OC)c(OC)c3)C2=O)cc(OC)c1OC | 9 | 5 | -2 | 1 | 0 | · | ·
CCN1CCN(/C=N/c2nc3c(s2)CCCC3)CC1 | 57* | · | 7 | 1 | · | -5 | -10%
CCOc1ccc(-c2cc(CCCC(=O)NCc3ccc(C)cc3)no2)cc1 | 61* | -1 | -7 | -5 | 0 | -15 | -9%
N#C[C@@H]1[C@H](c2ccc(C#Cc3ccccc3F)cc2)[C@@H](CO)N1C(=O)c1cccnc1 | 74* | 47 | -1 | 0 | 0 | -4 | 7%
CN(C(=O)CCc1nnc(-c2ccc(-c3ccccc3)cc2)o1)C1CCOCC1 | · | -45 | -2 | -9 | 0 | 2 | ·
Cc1c(Cl)cccc1NC(=O)CCC(=O)N/N=C/c1ccc[nH]1 | 58* | -8 | · | 8 | 0 | · | -13%
COc1ccc2oc(C(=O)NCCc3ccccc3)c(C)c2c1 | 69* | 15 | 2 | -4 | 0 | -36 | -12%
CN(C)c1ccc(C(=O)OCc2ccccc2)cc1 | · | · | · | · | · | -3 | ·
C[C@H](CO)N1C[C@H](C)[C@H](CN(C)S(=O)(=O)c2ccccc2)Oc2ccc(NC(=O)CCCCCC(=O)Nc3ccccc3N)cc2C1=O | -5 | 12 | 9 | -2 | 0 | -6 | ·
O=C(O)C[C@@H]1CC[C@H](NC(=O)c2ccccc2F)[C@@H](CO)O1 | -5 | -13 | 8 | -5 | 0 | 4 | ·
C(=Cc1c[nH]c2ccccc12)c1ccc2ccccc2n1 | 67* | 49 | · | -1 | 0 | 1 | 9%
CN1c2ccc(-c3ccc(C#N)cc3)cc2[C@H]2[C@H](CCN2S(=O)(=O)c2cccc(F)c2)[C@H]1CO | 60* | ? | -4 | 0 | 0 | 16 | -12%
CCC(=O)N1CC2(CCN(Cc3cncnc3)CC2)c2c([nH]c3cc(OC)ccc23)[C@H]1CO | 30 | · | 6 | 1 | 0 | 2 | ·
C[C@H](CO)N1C[C@H](C)[C@H](CN(C)C(=O)Nc2ccc3c(c2)OCO3)Oc2c(NC(=O)NC3CCCCC3)cccc2C1=O | -20 | 3 | 8 | 5 | 0 | 9 | ·
COc1ccc(-c2sc3cc(OC)c(OC)cc3c2C#CCCO)cc1 | -1 | 9 | · | 1 | 0 | · | ·
O=C1c2ccc3c4c(ccc(c24)C(=O)N1c1cccc(O)c1)C(=O)N(c1cccc(O)c1)C3=O | 60* | 30 | 20 | -15 | ? | 18 | -8%
CC(=O)N(C)C[C@@H]1Oc2cc(-c3ccccc3F)ccc2S(=O)(=O)N([C@@H](C)CO)C[C@H]1C | -9 | · | -5 | -2 | -1 | 6 | ·
O=C(CN1C(=O)c2ccccc2S1(=O)=O)c1ccc(F)cc1 | 66* | 55 | -4 | -2 | 0 | -6 | -6%
CCCc1cc(=O)oc2c3c(c4c(c12)OC(C)(C)C=C4)OC(C)C(C)C3O (centres undefined) | 73* | · | · | 6 | · | -10 | 2%
Cc1noc(C)c1S(=O)(=O)N(C)C[C@@H]1OCCCC[C@@H](C)Oc2ccc(NC(=O)C3CCCCC3)cc2C(=O)N([C@H](C)CO)C[C@@H]1C | -4 | -3 | 2 | 0 | -1 | -4 | ·
C[C@@H]1CN([C@H](C)CO)C(=O)c2cc(C#CCN(C)C)cnc2O[C@@H]1CN(C)C(=O)c1ccc2c(c1)OCO2 | -2 | · | 6 | 0 | -1 | 9 | ·
C[C@@H]1CN([C@@H](C)CO)C(=O)Cc2cc(NC(=O)Nc3ccc(C(F)(F)F)cc3)ccc2O[C@@H]1CN(C)Cc1ccc(C(=O)Nc2ccccc2N)cc1 | 55* | · | 6 | -8 | 0 | -3 | -4%
CC(C)Oc1ccc(Br)cc1C(=O)N/N=C/c1c[nH]c2ccccc12 | 53* | -14 | 4 | -9 | 0 | 3 | -1%
N#C[C@H]1N[C@H](CO)[C@H]1c1ccc(C#Cc2ccccc2F)cc1 | 53* | -30 | -1 | -3 | 0 | -16 | 4%
SMILES | EWS-Fli block | PAX8 inh HTS | INS-1E GSIS act | MLL AF4-AF9 inh | Xi reactivation | PGC1a acetyl inh | DNA binder FP
Cc1noc(C)c1C(=O)Nc1sccc1C(N)=O | 76* | -7 | 3 | 0 | 0 | 3 | -21%
O=C(NCc1ccccn1)c1ccc(CNS(=O)(=O)c2cccc(Cl)c2)cc1 | 58* | 11 | -7 | -4 | 0 | 2 | -15%
COc1ccc(C2Nc3ccccc3C(=O)N2c2ccccc2)cc1CSc1ccccn1 (centres undefined) | -15 | 30 | -4 | -3 | 0 | 7 | ·
O=C(C1CCOCC1)N1C[C@@H]2[C@H](c3ccccc31)[C@H](CO)N2C(=O)Nc1cccc(F)c1 | 12 | -6 | -5 | -5 | 0 | 0 | ·
COc1cc(C(c2c(C)[nH][nH]c2=O)c2c(C)[nH][nH]c2=O)ccc1OC(C)C | 78* | -7 | -15 | 2 | 0 | 9 | -16%
COCC#Cc1ccc2c(c1)O[C@@H](CN(C)C(=O)NC(C)C)[C@H](C)CN([C@@H](C)CO)S2(=O)=O | -5 | · | 1 | -1 | 2 | -13 | ·
C[C@@H]1CN([C@H](C)CO)C(=O)c2cc(NS(C)(=O)=O)ccc2O[C@@H](C)CCCCO[C@@H]1CN(C)C(=O)C1CCCCC1 | -8 | -7 | 15 | · | 0 | -8 | ·
N#C[C@H]1[C@H](c2ccc(C#Cc3ccccc3F)cc2)[C@@H](CO)N1C(=O)C1CCOCC1 | 67* | 75* | 5 | -1 | 0 | -7 | -9%
